Experimental data as given in ChEMBL document CHEMBL4513216, “Probing the Open Global Health Chemical Diversity Library for Multistage-Active Starting Points for Next-Generation Antimalarials” (ACS Infect Dis, 2020).

Test: Toxicity liver stage against HepG2, at 10uM
Type: cell-based
Parameters: test concentration 10 uM, cell line HepG2-A16-CD81EGFP
Details: human, HepG2-A16-CD81EGFP cells; read-out: INHIBITION
In short: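 Uninfected HepG2-A16-CD81EGFP cells, 3 × 10^3 per well, 1536-well, plated on prespotted compound at 10 μM final, parasite-free screening media added to match infected plates; puromycin 10 μM positive, DMSO 0.5% negative; run in parallel with 48 h PbLuc assay at 37 °C, 5% CO2; viability by CellTiter-Glo luminescence, normalized to controls.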

SMILES | cytotoxicity at 10 µM
Cc1cc(C)cc(NC(=O)CN2CCCC(n3cncn3)C2)c1 (stereo unspecified) | -9.93%
COCCN1CCc2cc(C(=O)N(C)C)c(NC(C)C)nc2CC1 | -3.91%
Cc1cccc(C(=O)N2CCCC2)c1NCC(=O)NC(C)(C#N)C1CC1 (stereo unspecified) | -6.8%
COc1cc(N2CC[C@@H]3[C@@H](CC2)OCCN3CC2CC2)ncn1 | -107%
CCC1CN(CC(=O)N2CCC2)CCN1CCOC (stereo unspecified) | -9.78%
COCCOc1ccccc1C(=O)N1CCCCC1c1nccs1 (stereo unspecified) | 0.642%
Cc1cc(C)n(CC2CN(CCOc3ccccc3C#N)CCO2)n1 (stereo unspecified) | -3.71%
CC(C)(C)OC(=O)N1CCC[C@H](NCC2CCOCC2)C1 | -0.678%
CN(c1ccc(F)c(F)c1)S(=O)(=O)c1cc2c(c(C(=O)O)c1)OCCO2 | -5.38%
CN(C)Cc1cccc(-c2cccnc2C(=O)NCC2CC2)c1 | 1.59%
Cc1csc(Nc2nccnc2C2CCCN2S(C)(=O)=O)n1 (stereo unspecified) | -3.69%
O=S(=O)(c1ccc(-c2cnco2)cc1)N1CCC2(CCCNC2)C1 (stereo unspecified) | -27.3%
Cc1cccc(N2CC[C@H]3[C@H]2CCN3C(=O)c2cnn(C)c2)n1 | 1.24%
COC(=O)N1CCC(Nc2cccc(F)c2C(C)=O)CC1 | 12.7%
Cc1ccc(NC(=O)CCc2cnn(C)c2)cc1F | -1.69%
CCCc1nnnn1CC(=O)NCc1cccc(C)c1 | -3.94%
CCN(CC)S(=O)(=O)N1C[C@H]2CC[C@@H](C1)N(Cc1cscn1)C2=O | -21.1%
COc1cccc(-c2n[nH]c3c2CN(C(=O)C2=C(C)OCCO2)CC3)c1 | 3.28%
CCNC(c1cccnc1)c1ccc(F)c(C)c1 (stereo unspecified) | -1.77%
Cc1nc(CN2CCN(c3cc(CCN)ncn3)CC2)cs1 | -145%
Cc1ccc(NCc2nc3n(n2)CCCCC3)c(C)c1 | 4.7%
O=C(CSc1ccc2c(c1)OCCO2)NS(=O)(=O)c1ccccc1Cl | -4.46%
Cc1nc(C2CCCN2CC(=O)NCCOc2ccccc2)no1 (stereo unspecified) | -6.54%

SMILES | cytotoxicity at 10 µM
Cc1[nH]c2c(F)cccc2c1CC(=O)N1CCN(C2CCSCC2)CC1 | 4.82%
CCc1ncc(C(=O)c2ccc(OC)cc2)n1C | 14.5%
COc1ccc(Cn2c(=O)n(C)c(=O)c3sccc32)cc1 | 24.2%
Cc1ccc(-c2ccnc(N(C)CC3CCCN3C)n2)c(C)n1 (stereo unspecified) | -9.66%
Cn1cnc2c1CCN(CC(O)c1ccc3c(c1)OCCO3)C2 (stereo unspecified) | -13.7%
Cc1cc(-c2cnc(N3CCNC(=O)C3)nc2-c2ccc(C)o2)on1 | -5.77%
Cc1cc(C(=O)N2CCCC(c3noc(C)n3)C2)[nH]n1 (stereo unspecified) | -6.67%
Cc1cc(CN(C)C(C(=O)O)c2ccc(C(C)(C)C)cc2)on1 (stereo unspecified) | -6.36%
Cc1nccn1CCC1CCN(C2CCC3(CCNCC3)CC2)CC1 | -1.43%
COCc1nc(CN2CCC3(CCCO3)CCC2=O)no1 (stereo unspecified) | -10.3%
Cn1cnc(CN2Cc3nccn3CC2c2ccccc2)c1 (stereo unspecified) | 2.98%
O=C([C@H]1CCCO1)N1CCC2(CC1)CNCc1ccccc12 | -2.57%
O=C(c1cccc2c1OCO2)N1CCCCC1Cn1cccn1 (stereo unspecified) | -1.25%
CC1CN(Cc2nnsc2Cl)CCN1c1nccs1 (stereo unspecified) | -39.3%
CCN(Cc1ccccc1C)S(C)(=O)=O | 9.23%
CCOc1ccccc1C(=O)Nn1c(C)cc(C)cc1=O | -10.9%
Cc1ccc2nc(CN(C)Cc3[nH]nc4c3CCC4)[nH]c2c1C | 2.74%
CN1N=C(C(=O)N2CCCC(CCc3c(F)cccc3F)C2)CCC1=O (stereo unspecified) | -7.41%
Cc1nccn1CC1CCCN1S(=O)(=O)Cc1ccon1 (stereo unspecified) | -9.57%
CNC(=O)[C@@H]1C[C@H](N)CN1S(=O)(=O)c1cc(Cl)c(Cl)s1 | 1.27%
CCN(CC)CCNc1ncc(-c2cc(C)no2)c(-c2ccoc2C)n1 | -4.94%
COc1nccnc1-c1cc(NC2CCNCC2)nc2[nH]ccc12 | -10.7%
CCn1cc(CN2CCCN(C(=O)c3sccc3C#N)CC2)cn1 | -6.41%

SMILES | cytotoxicity at 10 µM
Cc1nc(CC(=O)N2CCOC(c3nc(C(C)(C)C)n[nH]3)C2)cs1 (stereo unspecified) | 4.06%
COc1ccc(S(=O)(=O)Cc2noc(CC(C)C)n2)cc1 | 5.52%
COc1ccccc1CN(CCCn1ccnc1)CC1CCOC1 (stereo unspecified) | 11%
CC(C)(C)OC(=O)N(CCNS(=O)(=O)N1CCOCC1)C1CC1 | -4.43%
Cc1cc(NC(=O)CN2CCCC2Cn2nc(C)nc2C)on1 (stereo unspecified) | -3.31%
O=C(CCc1ccccc1)C1CCCN(C(=O)c2ncc(F)cc2F)C1 (stereo unspecified) | -17.4%
COC(=O)C(NC(=O)C(C)C)c1cc(F)ccc1F (stereo unspecified) | -4.53%
CNS(=O)(=O)c1ccc(C(=O)NC2CCc3nc(C)cn3C2)o1 (stereo unspecified) | -12.3%
O[C@H]1CN(Cc2cccc(C(F)(F)F)c2)CC[C@@]12CCCO2 | -19.6%
Cc1cccc2c1nc1n2[C@@H](CNC(=O)c2ccncc2)COC1 | 3.04%
CN(C)C(=O)c1c[nH]nc1C1CCN(S(=O)(=O)c2cccc(Cl)c2)CC1 | 1.22%
Cc1cc(NC2CCN(Cc3ccccn3)CC2)n2nc(C)c(C)c2n1 | 0.951%
CC(C)(C)n1nc(C2CC2)cc1C(=O)NCC1(C(N)=O)CCOCC1 | -11.1%
CN1C(=O)C(c2cccnc2)CC12CCN(CCO)CC2 (stereo unspecified) | 3.55%
Cc1nc(CNCC2CCCN2c2cccnn2)oc1C (stereo unspecified) | -3.31%
c1ccc2oc(N3CCC(c4nncn4C4CC4)CC3)nc2c1 | 12.7%
c1cncc(CN2CCc3c(nnn3CC3CC3)C2COCC2CC2)c1 (stereo unspecified) | 3.88%
CN1CCN(c2ccnc3c(F)cc(Br)cc23)CC1 | 27.2%
COc1cccc2c1OCC(C(=O)N1CCN(S(C)(=O)=O)CC1)C2 (stereo unspecified) | -7.23%
CN(C)Cc1nn(C)c2c1CCN(C(=O)c1cnccn1)C2 | -134%
CCC(C#N)NC(=O)c1cc(Br)c2c(c1)OCCO2 (stereo unspecified) | -15.7%
Cc1ccc(C(=O)NCCCS(=O)(=O)c2ccccc2)c(=O)[nH]1 | -4.97%
CN(C(=O)Cn1nc(-c2ccc(Cl)cc2)ccc1=O)C1CCS(=O)(=O)C1 (stereo unspecified) | 1.96%

SMILES | cytotoxicity at 10 µM
CCNc1nc(N(C)C)nc(-n2cnc(SC)n2)n1 | 2.22%
COc1cc(N2CC[C@@H]3O[C@@H](C(=O)NCCN(C)C)C[C@@H]32)ncn1 | 0.588%
Cc1cc(-c2cnc(N3CCCCCC3)nc2-c2cccnc2C)on1 | -8.75%
CC(C)c1csc(C2CCCN(C(=O)c3ncccn3)C2)n1 (stereo unspecified) | 6.3%
Cc1cc2c(cc1CN1CCCCC1CCn1ccnc1C)OCO2 (stereo unspecified) | 3.09%
Cc1noc(C)c1CC(=O)NCC(C)N1CCOCC1 (stereo unspecified) | -52%
Cc1ccc(C(=O)N2CCc3ncnc(C)c3CC2)cc1F | 11.5%
Cn1cc(C(=O)N2CCN(Cc3cscn3)CC2)ccc1=O | -4.79%
Cc1nc(CN2CCN(C)C(=O)C23CCN(CC2CCCC2)CC3)cs1 | 11%
CCC[C@H]1CN(S(=O)(=O)c2ccc(Cl)cc2)C[C@@H]1NC(C)=O | -12.4%
Cc1cc(C)n(CC2CCCN2C(=O)c2c[nH]c3ncccc23)n1 (stereo unspecified) | -0.808%
Cn1nnnc1SCCNC(=O)C1CCN(C(=O)C2CCC2)CC1 | -3.22%
O=C(CN1CCC(OCC2CCCO2)CC1)NCC(F)(F)F (stereo unspecified) | -1.2%
Cc1ccc(CNC(=O)c2ccc(=O)n(C)n2)c(OC2CCCC2)c1 | 5.25%
CC(C)=CCN1C[C@@H]2CC[C@H]1CN(C(=O)Cn1c(C)cc(C)nc1=O)C2 | -4.36%
CCc1nc(CN(C)C(=O)NC(C)c2cccc(NC(C)=O)c2)cs1 (stereo unspecified) | -4.85%
Cn1ccnc1CN1CCCC(CO)(CCc2ccccc2)C1 (stereo unspecified) | -3.36%
CN1CCN(C[C@@H]2CN(C(=O)CC3CCCCC3)C[C@@H]2CO)CC1 | -8.76%
CCN(C)c1ncc2c(c1C(=O)O)CCN(C1CCOC1)C2 (stereo unspecified) | 11.5%
CCS(=O)(=O)Nc1ccc(C(=O)NCCCN2CCCC2)cc1 | 1.83%
c1ccc(-n2ccnc2)c(CNCC2CNc3ccnn3C2)c1 (stereo unspecified) | -8.11%
CSc1nc(C)cc(N2CCC(c3ncc[nH]3)CC2)n1 | -10.6%
CCCOCCn1ncc(N2CCc3ccccc3C2)cc1=O | 2.63%

SMILES | cytotoxicity at 10 µM
COc1cc(Cl)cc(CN2CCCC(N3CCOCC3)C2)c1OC (stereo unspecified) | 0.944%
CCOC(=O)C1(NCC(=O)Nc2cc(C)ccc2OC)CCCC1 | 6.9%
CCOCCn1c(=O)n(CCC(C)C)c2ncc(C(=O)O)cc21 | 2.62%
CC(C)NC(=O)N1CCC(n2ccc(C(F)(F)F)n2)CC1 | 3.02%
O=C1CCCN1Cc1ncn2c1CN(C(=O)NC1CCCCC1)CCC2 | -150%
O=C(Nc1ccc(Br)cc1F)c1ccc(N2CCCCC2)nn1 | 1.16%
COc1ccc(CN2Cc3cn(C)nc3C(COCC3CC3)C2)cc1 (stereo unspecified) | -78.5%
CCCc1nnc(NCCc2noc(C3CCC3)n2)o1 | -8.22%
OC1(c2cn(C3CCN(C4CCSC4)CC3)nn2)CCCC1 (stereo unspecified) | 2.13%
Cc1cnc(N)c(C(=O)C2CCN(C(=O)C3CCC3)CC2)c1 | -23.1%
Cc1nc(CCNC(=O)C2CC(=O)N(C(C)(C)C)C2)sc1C (stereo unspecified) | -13.2%
CCCn1c(C)c(CC(=O)N[C@H](C)C(=O)OC)c2c1CC(C)(C)CC2=O | -2.06%
CC(=O)Nc1nc(C(=O)N2CCCC2c2noc(C)n2)cs1 (stereo unspecified) | -9.55%
CCC(C)(C)NCc1nc(C(C)(C)NC(=O)OC(C)(C)C)no1 | 2.35%
COc1cccc(S(=O)(=O)N2C[C@@H](O)[C@H](N(C)C)C2)c1 | 5.76%
OC(c1ccccc1)c1cn(C2CCN(Cc3nccs3)CC2)nn1 (stereo unspecified) | 7.44%
CC(C)CCC(=O)N1CCN(C(=O)c2ccc3nccn3c2)CC1 | 7.42%
CN(c1ncccc1C#N)C1CCN(Cc2ccncc2)CC1 | -2.86%
O=C(NCc1cccc(N2CC=CC2)c1)NCC(F)(F)F | 8.89%
